Measurements published in ChEMBL document CHEMBL1149244, “Novel azido and isothiocyanato analogues of [3-(4-phenylalkylpiperazin-1-yl)propyl]bis(4-fluorophenyl)amines as potential irreversible ligands for the dopamine transporter” (J Med Chem, 2004).

Target: Sodium-dependent dopamine transporter (Rattus norvegicus, UniProt P23977)
Experiment: Displacement of [3H]WIN-35428 from DAT in Sprague-Dawley rat striatum
Method in brief: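 Male Sprague-Dawley rat striatal membranes (homogenized in ice-cold modified Krebs-HEPES, pH 7.4; washed by centrifugation), 2.5 mg original wet weight per tube, preincubated 5 min with or without test compound. Nonspecific binding defined with 0.1 mM cocaine. Filtration on BSA-presoaked GF/B filters, scintillation counting. Triplicates. IC50 and Hill coefficient reported.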

Sodium-dependent dopamine transporter, sequence (P23977 whole entry): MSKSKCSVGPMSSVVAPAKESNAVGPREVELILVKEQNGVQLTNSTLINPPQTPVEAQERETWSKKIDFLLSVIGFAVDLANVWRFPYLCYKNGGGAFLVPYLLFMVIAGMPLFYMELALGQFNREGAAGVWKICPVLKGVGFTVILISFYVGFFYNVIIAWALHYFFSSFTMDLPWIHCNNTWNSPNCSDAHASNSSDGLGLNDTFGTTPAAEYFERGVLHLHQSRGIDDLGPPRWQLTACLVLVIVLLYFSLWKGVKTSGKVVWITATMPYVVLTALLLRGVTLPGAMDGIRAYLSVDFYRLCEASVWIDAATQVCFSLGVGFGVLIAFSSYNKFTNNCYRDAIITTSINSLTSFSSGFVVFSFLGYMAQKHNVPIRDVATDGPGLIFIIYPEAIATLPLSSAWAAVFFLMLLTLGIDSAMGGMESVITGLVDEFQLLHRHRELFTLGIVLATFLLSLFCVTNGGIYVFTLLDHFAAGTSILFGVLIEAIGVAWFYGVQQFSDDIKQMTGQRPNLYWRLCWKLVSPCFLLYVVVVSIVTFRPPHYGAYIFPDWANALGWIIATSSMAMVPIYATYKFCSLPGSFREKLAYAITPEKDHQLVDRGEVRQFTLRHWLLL

| Compound | IC50 |
| --- | --- |
| Fc1ccc(N(CCCN2CCN(CCCc3ccc(N=C=S)cc3)CC2)c2ccc(F)cc2)cc1 | 99.8 nM |
| Fc1ccc(N(CCCN2CCN(Cc3ccccc3)CC2)c2ccc(F)cc2)cc1 | 29.7 nM |
| Fc1ccc(N(CCCN2CCN(CCc3ccc(N=C=S)cc3)CC2)c2ccc(F)cc2)cc1 | 68.3 nM |
| Fc1ccc(N(CCCN2CCN(CCCc3ccc(N=C=S)c(I)c3)CC2)c2ccc(F)cc2)cc1 | 95.5 nM |
| [N-]=[N+]=Nc1ccc(CCN2CCN(CCCN(c3ccc(F)cc3)c3ccc(F)cc3)CC2)cc1I | 163 nM |
| Fc1ccc(N(CCCN2CCN(CCc3ccc(N=C=S)c(I)c3)CC2)c2ccc(F)cc2)cc1 | 66 nM |
| [N-]=[N+]=Nc1ccc(CCCN2CCN(CCCN(c3ccc(F)cc3)c3ccc(F)cc3)CC2)cc1I | 282 nM |
| Fc1ccc(N(CCCN2CCN(Cc3ccc(N=C=S)cc3)CC2)c2ccc(F)cc2)cc1 | 75.4 nM |
| [N-]=[N+]=Nc1ccc(CN2CCN(CCCN(c3ccc(F)cc3)c3ccc(F)cc3)CC2)cc1I | 242 nM |
| [N-]=[N+]=Nc1ccc(CCN2CCN(CCOC(c3ccccc3)c3ccccc3)CC2)cc1I | 5.61 nM |
| Fc1ccc(N(CCCN2CCN(CCCc3ccccc3)CC2)c2ccc(F)cc2)cc1 | 19.5 nM |
